How the values were obtained:
[1] = target: T1, Steryl-sulfatase (Homo sapiens) (UniProt P08842); experiment: In vitro inhibition of Estrone Sulfatase in placental microsomes at a concentration of 50 uM.; conditions: Placenta
T1 sequence (whole entry): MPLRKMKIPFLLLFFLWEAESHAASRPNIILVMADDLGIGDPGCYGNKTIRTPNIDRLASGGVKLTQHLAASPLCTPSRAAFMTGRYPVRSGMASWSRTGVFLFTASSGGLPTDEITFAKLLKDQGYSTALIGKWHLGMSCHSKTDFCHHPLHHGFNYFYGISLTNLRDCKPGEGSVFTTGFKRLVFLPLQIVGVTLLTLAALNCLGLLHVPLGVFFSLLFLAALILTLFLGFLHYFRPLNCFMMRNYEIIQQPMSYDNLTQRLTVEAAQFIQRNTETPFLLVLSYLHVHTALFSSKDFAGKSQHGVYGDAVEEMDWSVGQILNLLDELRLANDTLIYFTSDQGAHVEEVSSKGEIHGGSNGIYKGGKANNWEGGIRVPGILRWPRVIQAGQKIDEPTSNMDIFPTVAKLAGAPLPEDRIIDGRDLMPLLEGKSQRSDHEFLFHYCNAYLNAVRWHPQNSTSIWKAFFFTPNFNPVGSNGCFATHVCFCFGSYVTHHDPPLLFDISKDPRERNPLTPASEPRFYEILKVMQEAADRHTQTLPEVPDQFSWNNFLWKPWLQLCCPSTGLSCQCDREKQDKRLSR
Outline: (§1)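 Placental microsomes (100 000 g pellet; 125 µg protein/mL) incubated 30 min with [³H]estrone sulfate (4 × 10⁵ dpm) brought to 20 µM with unlabelled substrate, with or without inhibitor. Product extracted into toluene, with [4-¹⁴C]estrone to correct for procedural losses. % inhibition given as mean ± s.d. of triplicates.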

[2] = target: T1, Steryl-sulfatase (Homo sapiens); experiment: In vitro inhibition of Estrone Sulfatase in intact MCF-7 breast cancer cells at a concentration of 1.0 uM.; type: cell-based; conditions: MCF7
[3] = target: T1, Steryl-sulfatase (Homo sapiens); experiment: In vitro inhibition of Estrone Sulfatase in placental microsomes at a concentration of 10 uM.; conditions: Placenta
[4] = target: T1, Steryl-sulfatase (Homo sapiens); experiment: In vitro inhibition of Estrone Sulfatase in intact MCF-7 breast cancer cells at a concentration of 10 uM.; type: cell-based; conditions: MCF7
[5] = target: T1, Steryl-sulfatase (Homo sapiens); experiment: In vitro inhibition of Estrone Sulfatase in intact MCF-7 breast cancer cells at a concentration of 0.1 uM.; type: cell-based; conditions: MCF7
[6] = target: T1, Steryl-sulfatase (Homo sapiens); experiment: In vitro inhibition of Estrone Sulfatase in placental microsomes at a concentration of 100 uM.; conditions: Placenta; outline: as §1

With COc1cc2ccc(=O)oc2cc1OS(N)(=O)=O the inhibition [1] was 42.9%, the inhibition [2] was 34.1% and the inhibition [3] was under 10%. It also gave an inhibition [4] of 72.1%, an inhibition [5] of 33.8% and an inhibition [6] of 69.9%.
NS(=O)(=O)Oc1ccc2c(C(F)(F)F)cc(=O)oc2c1 was tested, and the inhibition [1] was 94.3%, the inhibition [2] was 28.3% and the inhibition [3] was 79.4%. The inhibition [4] was 71.5%, the inhibition [5] was 9.9% and the inhibition [6] was 96.3%.
Work on NS(=O)(=O)Oc1ccc2c(c1)CCCC2 yielded an inhibition [1] of under 10%, an inhibition [2] of 56.7% and an inhibition [3] of under 10%. It also gave an inhibition [4] of 78.8%, an inhibition [5] of 51.7% and an inhibition [6] of 12.5%.
With Cc1cc(=O)oc2cc(OS(N)(=O)=O)ccc12 the inhibition [1] was 97.8%, the inhibition [2] was 85.6% and the inhibition [5] was 42.9%. It also gave an inhibition [6] of 99%.
Cc1c(C)c2ccc(OS(N)(=O)=O)c(C)c2oc1=O gave an inhibition [1] of 11.5%, an inhibition [2] of 46.4% and an inhibition [3] of 17.4%. For the same compound, the inhibition [4] was 75.1%, the inhibition [5] was 9.3% and the inhibition [6] was 12.5%.
CC1CC(=O)Oc2cc(OS(N)(=O)=O)ccc21 (centres undefined) gave an inhibition [1] of 70.6%, an inhibition [2] of under 10% and an inhibition [3] of 53.4%. For the same compound, the inhibition [4] was 32.3%, the inhibition [5] was under 10% and the inhibition [6] was 82.1%.
NS(=O)(=O)Oc1ccc2c(c1)C(=O)CC2 gave an inhibition [1] of under 10%, an inhibition [2] of 91% and an inhibition [3] of under 10%. For the same compound, the inhibition [4] was 99%, the inhibition [5] was 33% and the inhibition [6] was under 10%.
For NS(=O)(=O)Oc1cccc2c1CCC2=O, the inhibition [1] was under 10%, the inhibition [2] was 15.5% and the inhibition [3] was under 10%. For the same compound, the inhibition [4] was 74.1%, the inhibition [5] was under 10% and the inhibition [6] was under 10%.
Cc1c(C)c2ccc(OS(N)(=O)=O)cc2oc1=O gave an inhibition [1] of 98.8%, an inhibition [3] of 96.9% and an inhibition [6] of 99.2%.
NS(=O)(=O)Oc1ccc2c(c1)OCC=C2 gave an inhibition [1] of 36.9%, an inhibition [2] of 68.2% and an inhibition [3] of 19.9%. It also gave an inhibition [4] of 99.3%, an inhibition [5] of 11.4% and an inhibition [6] of 47.2%.
NS(=O)(=O)Oc1ccc2c(c1)CCCC2=O gave an inhibition [1] of 54.3%, an inhibition [2] of 11.7% and an inhibition [3] of 16.1%. For the same compound, the inhibition [4] was 78.1%, the inhibition [5] was under 10% and the inhibition [6] was 56.1%.
In the case of NS(=O)(=O)Oc1ccc2c(c1)CCC2=O, the inhibition [1] is reported as 37.7%, the inhibition [2] is reported as 22.6% and the inhibition [3] is reported as 19.6%. It also gave an inhibition [4] of 71.3%, an inhibition [5] of 13.5% and an inhibition [6] of 50.3%.
For Cc1cc(=O)oc2cc(OS(N)(=O)=O)c(OS(N)(=O)=O)cc12, the inhibition [1] was under 10%, the inhibition [2] was under 10% and the inhibition [3] was under 10%. It also gave an inhibition [4] of 31.2%, an inhibition [5] of under 10% and an inhibition [6] of under 10%.
NS(=O)(=O)Oc1ccc2c(c1)OC(=O)CC2 gave an inhibition [1] of 15%, an inhibition [2] of 30.2% and an inhibition [3] of under 10%. It also gave an inhibition [4] of 28.5%, an inhibition [5] of 12% and an inhibition [6] of 34.4%.
NS(=O)(=O)Oc1ccc2ccc(=O)oc2c1 was tested, and the inhibition [1] was 91.9%, the inhibition [2] was 66% and the inhibition [3] was 78.2%. The inhibition [4] was 90.4%, the inhibition [5] was 23.9% and the inhibition [6] was 94.4%.
Cc1cc(=O)oc2ccc(OS(N)(=O)=O)cc12 showed an inhibition [1] of under 10%, an inhibition [2] of 17.4% and an inhibition [3] of under 10%. For the same compound, the inhibition [4] was 39.1%, the inhibition [5] was under 10% and the inhibition [6] was under 10%.
Cc1cc(=O)oc2cc(O)c(OS(N)(=O)=O)cc12 gave an inhibition [1] of under 10%, an inhibition [2] of under 10% and an inhibition [3] of under 10%. For the same compound, the inhibition [4] was under 10%, the inhibition [5] was under 10% and the inhibition [6] was under 10%.
Compound NS(=O)(=O)Oc1ccc2c(c1)CCC=C2 has an inhibition [1] of 33.2%, an inhibition [2] of 60.6% and an inhibition [3] of under 10%. It also gave an inhibition [4] of 76.2%, an inhibition [5] of 49% and an inhibition [6] of 34.5%.
NS(=O)(=O)Oc1ccc2c(c1)C(=O)CCC2 showed an inhibition [1] of 16.5%, an inhibition [2] of 47.8% and an inhibition [3] of 12.3%. The inhibition [4] was 93.5%, the inhibition [5] was 10.4% and the inhibition [6] was 27%.
